The list is not random: actives were taken first. Their share in the collection is about 1.8%.
MBD2 inh: MBD2-methylated oligo binding inhibition; Q9UBB5; TR-FRET, MBD2 binding to methylated oligonucleotide; inhibition, % at 4.4 µM; 370,000 compounds, 0.31% hits; in the data active = inhibition above about 13%
CASP6 VEID inh: blocks human caspase-6 cleavage activity; P55212; purified caspase-6, Z-VEID-R110 cleavage fluorescence; inhibition, % at 12.5 µM; 350,000 compounds, 0.53% hits; AID 686996;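 active = mean inhibition across replicates at least about 35%, with every replicate also reaching that limit, limit read from the data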;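 note: 0% = median of neutral control wells and 100% = no fluorescence left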
UHRF1 binding: human UHRF1 methylated DNA binding inhibitors; UHRF1 binding to methylated oligo, TR-FRET; 370,000 compounds, 0.75% hits; Q96T88; AID 687016; inhibition, % at 4.4 µM; in the data active = inhibition above about 21%;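 note: UHRF1 SRA domain binding a hemimethylated CpG hairpin DNA probe; 0% = median of test compound wells and 100% = reference inhibitor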
Target sequence (Q96T88 whole entry, looked up, the tested form may be a part): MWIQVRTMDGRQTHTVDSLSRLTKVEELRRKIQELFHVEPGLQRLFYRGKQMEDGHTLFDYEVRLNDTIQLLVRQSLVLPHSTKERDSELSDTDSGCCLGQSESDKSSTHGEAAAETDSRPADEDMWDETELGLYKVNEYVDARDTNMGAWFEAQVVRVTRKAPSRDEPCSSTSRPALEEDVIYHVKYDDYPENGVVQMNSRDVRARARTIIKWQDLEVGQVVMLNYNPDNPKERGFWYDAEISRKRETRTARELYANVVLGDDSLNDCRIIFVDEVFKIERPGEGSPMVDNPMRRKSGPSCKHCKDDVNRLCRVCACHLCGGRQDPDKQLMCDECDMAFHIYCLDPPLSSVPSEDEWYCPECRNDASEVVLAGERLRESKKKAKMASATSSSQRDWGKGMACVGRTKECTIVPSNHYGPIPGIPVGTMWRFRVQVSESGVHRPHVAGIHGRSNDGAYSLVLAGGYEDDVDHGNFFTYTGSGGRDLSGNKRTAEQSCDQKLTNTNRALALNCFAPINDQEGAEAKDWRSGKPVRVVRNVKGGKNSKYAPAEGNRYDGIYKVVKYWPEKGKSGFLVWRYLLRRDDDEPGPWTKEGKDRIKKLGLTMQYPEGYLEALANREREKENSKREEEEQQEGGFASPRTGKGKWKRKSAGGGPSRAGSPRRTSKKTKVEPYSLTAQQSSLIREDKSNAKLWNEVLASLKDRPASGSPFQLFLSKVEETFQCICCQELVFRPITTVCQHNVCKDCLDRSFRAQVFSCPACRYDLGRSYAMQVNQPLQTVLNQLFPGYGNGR
NSD2 inh: NSD2 (human) methyltransferase inhibition; NSD2 peptide methylation, AlphaScreen, 120 min; 310,000 compounds, 0.54% hits; O96028; inhibition, % at 12.5 µM; in the data active = inhibition above about 50%
TDP2 inh: TDP2 (human) inhibition, absorbance primary screen | recombinant TDP2, T5PNP hydrolysis, p-nitrophenol absorbance 415 nm | inhibition, % at 12.8 µM | 370,000 compounds, 0.34% hits;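 active = inhibition above the mean of all tested compounds plus 3 SD, set per campaign, cut at about 25% in these data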;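 note: 0% = DMSO with enzyme and 100% = buffer with substrate but no TDP2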
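test system = human TDP2 enzyme | input = TDP2 enzyme at 120 nM final | medium = 50 mM Tris-HCl pH 7.5 with Mg2+, KCl, DTT, BSA | also added = T5PNP substrate, 5 mM | times = 2 h at 37 °C | technique = epi absorbance | benchmarks = high control without enzyme, low control DMSO plus TDP2 | replication = each compound tested once, singlicate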
LEDGF integ inh: blocks HIV-1 LEDGF/p75-dependent DNA integration; TR-FRET IN-LEDGF/p75 DNA integration, Eu/Cy5; inhibition, % at 3.7 µM; 370,000 compounds, 0.64% hits; AID 743269;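 active = inhibition above the screen-wide mean plus 3 SD, cut at about 13% in these data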;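 note: signal is the Cy5 over europium emission ratio at 671 and 618 nm; 0% = plate median of compound wells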
* marks the source's active call; other numbers are inactive results.

What do the screens show for `O=C(O)c1c2c(nc3ccc(S(=O)(=O)N4CCC(C(=O)NCc5ccccc5)CC4)cc13)CCCC2`?
MBD2 inh: -1.1; CASP6 VEID inh: 18.8; UHRF1 binding: -0.2; NSD2 inh: 1.9; TDP2 inh: -3.2; LEDGF integ inh: 0.8

What do the screens show for `COc1cccc(N(CC(=O)NCCSc2ccccc2)S(C)(=O)=O)c1`?
MBD2 inh: -3.2; UHRF1 binding: 4.5; NSD2 inh: 0.0; TDP2 inh: 1.1; LEDGF integ inh: 1.8

How did O=C(O)C[C@@H]1C=C[C@@H](NC(=O)CCN2CCCCC2)[C@H](CO)O1 do in these assays?
CASP6 VEID inh: -4.5

Results for CCN(CC)C(=S)SC1=CCS(=O)(=O)C1 ?
MBD2 inh: 7.3; CASP6 VEID inh: 6.2; UHRF1 binding: 25.9*; NSD2 inh: 2.5; TDP2 inh: -1.5; LEDGF integ inh: 5.5

How did O=C(c1c(O)cc(O)cc1O)C1c2c(cc(O)c3c2O[C@H](c2ccc(O)cc2)[C@@H](O)C3)OC1c1ccc(O)cc1 (stereo partly drawn) do in these assays?
MBD2 inh: 3.3; CASP6 VEID inh: 37.1*; UHRF1 binding: -0.8; TDP2 inh: 5.4; LEDGF integ inh: 10.1

How did Cc1ccc(SCC(=O)c2ccc(CC(=O)O)s2)cc1 do in these assays?
MBD2 inh: -1.8; CASP6 VEID inh: 64.5*; UHRF1 binding: 13.8; NSD2 inh: 16.2; TDP2 inh: -12.0; LEDGF integ inh: 7.7

Results for Cc1cccc(NC(=O)CNC(=O)CCc2nc3sc4c(c3c(=O)[nH]2)CCCC4)c1C ?
MBD2 inh: 5.8; CASP6 VEID inh: 41.3*; UHRF1 binding: 16.5; NSD2 inh: 5.2; TDP2 inh: -8.8; LEDGF integ inh: 4.8

How did O=C1NC(=Nc2ccccc2Cl)S/C1=C\c1cccc([N+](=O)[O-])c1O do in these assays?
MBD2 inh: -5.8; CASP6 VEID inh: 38.6*; UHRF1 binding: -4.2; NSD2 inh: 59.8*; TDP2 inh: 0.7; LEDGF integ inh: 9.5

How did O=C(O)c1ccc(NC2=C(N3CCOCC3)C(=O)c3ccccc3C2=O)cc1 do in these assays?
MBD2 inh: -6.1; UHRF1 binding: -2.8; NSD2 inh: 95.4*; TDP2 inh: 22.4; LEDGF integ inh: 2.0

How did CCCNC(=O)Nc1ccc2c(c1)OC[C@@H](C)N(C(=O)C1CCCCC1)C[C@H](C)[C@@H](OC)CN(C)C2=O do in these assays?
CASP6 VEID inh: 1.6

What do the screens show for `CCOC(=O)C(=O)Nc1cc(C)on1`?
MBD2 inh: 6.7; CASP6 VEID inh: 2.0; UHRF1 binding: 22.2*; NSD2 inh: 0.7; TDP2 inh: 45.5*; LEDGF integ inh: 7.9

How did CCCNC(=O)N1CC2(CN(C(=O)Nc3cccc(F)c3)C2)c2c(n(C)c3cc(OC)ccc23)[C@@H]1CO do in these assays?
CASP6 VEID inh: 2.5

What do the screens show for `C[C@@H]1CCCCO[C@H](CN(C)Cc2ccncc2)[C@@H](C)CN([C@@H](C)CO)C(=O)c2cc(NS(=O)(=O)c3ccc(F)cc3)ccc2O1`?
CASP6 VEID inh: 1.4

What do the screens show for `Cc1oc(-c2ccc(F)cc2)cc1-c1nn2c(-c3ccco3)nnc2s1`?
MBD2 inh: -0.4; CASP6 VEID inh: 56.9*; UHRF1 binding: -0.2; NSD2 inh: 6.6; TDP2 inh: 2.4; LEDGF integ inh: 4.9

How did O=C(O)Cc1ccc(C(=O)CSc2ccccc2)s1 do in these assays?
MBD2 inh: -0.1; CASP6 VEID inh: 48.6*; UHRF1 binding: 1.8; NSD2 inh: 22.7; TDP2 inh: 5.2; LEDGF integ inh: 6.8

How did O=C(Nc1ccccc1-c1ccccc1)c1cccc(C(F)(F)F)c1 do in these assays?
MBD2 inh: -0.5; UHRF1 binding: 4.8; NSD2 inh: -5.2; TDP2 inh: -9.0; LEDGF integ inh: -1.6

What do the screens show for `COc1cccc(S(=O)(=O)N2CC3(CN(C(=O)Nc4cccc(F)c4)[C@@H](CO)c4[nH]c5cc(OC)ccc5c43)C2)c1`?
CASP6 VEID inh: 1.8

Results for C=CCOc1c(OC)cc(/C=N/Nc2cccc(C(=O)O)c2)c(Br)c1Br ?
MBD2 inh: 3.1; CASP6 VEID inh: 42.6*; UHRF1 binding: 9.0; NSD2 inh: 11.1; TDP2 inh: -3.8; LEDGF integ inh: 3.0

Screening data as filed in PubChem BioAssay.
